The source of these data is ChEMBL document CHEMBL5357024, “MDM2 Antagonist Idasanutlin Reduces HDAC1/2 Abundance and Corepressor Partners but Not HDAC3” (ACS Med Chem Lett, 2024).

For experiment [1], the target named is T1, Paired amphipathic helix protein Sin3a (Homo sapiens) (UniProt Q96ST3).
T1 sequence (whole entry): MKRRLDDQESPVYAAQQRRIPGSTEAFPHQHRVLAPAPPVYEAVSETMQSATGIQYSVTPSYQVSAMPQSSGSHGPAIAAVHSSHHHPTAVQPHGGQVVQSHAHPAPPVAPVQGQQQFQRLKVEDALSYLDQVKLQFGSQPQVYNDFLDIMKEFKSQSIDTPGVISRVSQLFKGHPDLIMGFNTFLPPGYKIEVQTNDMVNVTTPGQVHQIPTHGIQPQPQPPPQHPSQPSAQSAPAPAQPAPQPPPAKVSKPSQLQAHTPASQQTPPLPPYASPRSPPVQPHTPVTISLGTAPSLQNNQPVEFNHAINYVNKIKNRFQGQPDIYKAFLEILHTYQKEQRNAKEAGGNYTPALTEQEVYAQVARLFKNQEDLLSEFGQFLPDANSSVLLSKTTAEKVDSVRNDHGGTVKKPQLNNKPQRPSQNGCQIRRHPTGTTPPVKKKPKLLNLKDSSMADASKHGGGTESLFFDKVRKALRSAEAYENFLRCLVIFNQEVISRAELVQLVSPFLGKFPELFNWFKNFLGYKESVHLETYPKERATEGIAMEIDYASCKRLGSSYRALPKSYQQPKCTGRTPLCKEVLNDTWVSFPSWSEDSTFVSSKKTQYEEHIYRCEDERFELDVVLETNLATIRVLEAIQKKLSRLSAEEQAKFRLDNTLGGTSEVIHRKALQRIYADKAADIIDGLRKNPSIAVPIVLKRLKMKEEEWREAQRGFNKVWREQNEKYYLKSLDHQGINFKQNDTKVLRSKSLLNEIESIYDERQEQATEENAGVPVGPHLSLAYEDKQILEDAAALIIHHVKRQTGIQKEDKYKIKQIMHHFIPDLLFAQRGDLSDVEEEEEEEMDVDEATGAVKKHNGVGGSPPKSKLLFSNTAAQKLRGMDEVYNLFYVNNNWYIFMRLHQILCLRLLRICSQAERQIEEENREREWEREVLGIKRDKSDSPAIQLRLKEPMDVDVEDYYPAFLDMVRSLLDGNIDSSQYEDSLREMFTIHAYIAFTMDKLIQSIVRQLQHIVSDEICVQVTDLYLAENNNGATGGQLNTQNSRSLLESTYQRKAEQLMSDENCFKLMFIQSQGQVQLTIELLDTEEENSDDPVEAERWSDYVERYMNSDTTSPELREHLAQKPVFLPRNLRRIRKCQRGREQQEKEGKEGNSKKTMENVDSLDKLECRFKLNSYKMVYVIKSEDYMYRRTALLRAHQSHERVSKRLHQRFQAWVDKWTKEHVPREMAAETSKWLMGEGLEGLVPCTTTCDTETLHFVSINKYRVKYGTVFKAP
As to the kind of experiment: Induction of SIN3A degradation in human HCT-116 cells assessed as reduction in SIN3A abundance by measuring remaining activity at 1 uM measured after 24 hrs by Western blot analysis (reference value: 100%). The format is cell-based. An outline of the steps:
(§1)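 HCT116 cells seeded in six-well plates for 24 h, then exposed 24 h to compound (0.01–10 μM) or DMSO in fresh medium. Lysis in Tris-HCl/NaCl/NP-40/Triton X-100 with protease inhibitor. Bradford-normalised 30 μg protein per lane. Quantitative Western blot used specific HDAC1, HDAC2, HDAC3, LSD1 or Sin3a antibodies with IRDye secondaries. Abundance compared with DMSO, n = 2 replicates.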
For orientation: In western blotting, separated proteins are transferred to a membrane and probed.

In the next experiment the test system is HCT-116. In words: Effect on histone H3 lysine K56 acetylation in human HCT-116 cells assessed as increase in H3K56ac level at 0.1 to 10 uM by Western blot analysis. It counts as functional, cell-based. To be noted: dose 0.1-10 µM. In short, it runs like this: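 HCT116 cells (DMEM, 10% FBS, glutamine/pen/strep, 37 °C, 5% CO2) seeded 24 h, then treated with DMSO or compound in fresh medium. Pellets after lysis were acid-extracted with 0.4 N H2SO4 at 4 °C overnight. Acid histone extract run on 4–12% bis-Tris gels, transferred to nitrocellulose and probed for H3K56ac. IRDye secondaries with infrared imaging.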

Experiment [2] concerns the target Lysine-specific histone demethylase 1A (Homo sapiens) (UniProt O60341). In words: Induction of LSD1 degradation in human HCT-116 cells assessed as reduction in LSD1 abundance by measuring remaining activity at 0.01 uM measured after 24 hrs by Western blot analysis (reference value: 100%). The format is cell-based. An outline of the steps: as §1
The target is the same in experiment [3]. In words: Induction of LSD1 degradation in human HCT-116 cells assessed as reduction in LSD1 abundance by measuring remaining activity at 2.5 uM measured after 24 hrs by Western blot analysis (reference value: 100%). The format is cell-based. In short, it runs like this: as §1
Experiment [4] addresses T2, E3 ubiquitin-protein ligase Mdm2/Histone deacetylase 2 (Homo sapiens) (UniProt Q00987+Q92769). As to the kind of experiment: PROTAC activity at MDM2/HDAC2 in human HCT-116 cells assessed as decrease in HDAC2 abundance by measuring remaining activity at 5 uM measured after 24 hrs by Western blot analysis (reference value: 100%). The format is cell-based. An outline of the steps: as §1

For experiment [5], the target named is T3, E3 ubiquitin-protein ligase Mdm2/Histone deacetylase 3 (Homo sapiens) (UniProt Q00987+O15379). As to the kind of experiment: PROTAC activity at MDM2/HDAC3 in human HCT-116 cells assessed as reduction in HDAC3 abundance by measuring remaining activity at 10 uM measured after 24 hrs by Western blot analysis (reference value: 100%). It counts as cell-based. An outline of the steps: (§2)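 HCT116 cells in DMEM with 10% FBS and glutamine/penicillin/streptomycin at 37 °C, 5% CO2. Seeded 4 × 10^5 cells/well, after 24 h treated 24 h with DMSO or compound in fresh medium. Lysed in Tris-HCl/NaCl/NP-40/Triton X-100 buffer with protease inhibitor, Bradford-quantified, 30 μg protein per lane. Quantitative Western blot with specific HDAC1/2/3 antibodies, IRDye secondaries, infrared imaging, versus DMSO. n = 2 replicates.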
T3 sequence (O15379 whole entry, looked up): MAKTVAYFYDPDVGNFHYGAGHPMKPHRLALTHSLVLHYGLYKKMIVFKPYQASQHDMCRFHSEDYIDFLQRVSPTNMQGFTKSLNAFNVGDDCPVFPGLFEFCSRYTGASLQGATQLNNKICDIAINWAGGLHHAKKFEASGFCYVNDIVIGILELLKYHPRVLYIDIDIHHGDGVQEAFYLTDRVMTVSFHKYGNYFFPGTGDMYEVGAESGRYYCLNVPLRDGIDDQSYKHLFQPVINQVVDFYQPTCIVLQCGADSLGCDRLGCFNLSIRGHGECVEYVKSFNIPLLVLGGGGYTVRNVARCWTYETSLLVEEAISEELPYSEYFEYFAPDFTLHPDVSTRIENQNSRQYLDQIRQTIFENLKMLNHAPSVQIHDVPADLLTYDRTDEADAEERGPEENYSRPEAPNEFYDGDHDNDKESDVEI
T3 sequence (Q00987 whole entry, looked up): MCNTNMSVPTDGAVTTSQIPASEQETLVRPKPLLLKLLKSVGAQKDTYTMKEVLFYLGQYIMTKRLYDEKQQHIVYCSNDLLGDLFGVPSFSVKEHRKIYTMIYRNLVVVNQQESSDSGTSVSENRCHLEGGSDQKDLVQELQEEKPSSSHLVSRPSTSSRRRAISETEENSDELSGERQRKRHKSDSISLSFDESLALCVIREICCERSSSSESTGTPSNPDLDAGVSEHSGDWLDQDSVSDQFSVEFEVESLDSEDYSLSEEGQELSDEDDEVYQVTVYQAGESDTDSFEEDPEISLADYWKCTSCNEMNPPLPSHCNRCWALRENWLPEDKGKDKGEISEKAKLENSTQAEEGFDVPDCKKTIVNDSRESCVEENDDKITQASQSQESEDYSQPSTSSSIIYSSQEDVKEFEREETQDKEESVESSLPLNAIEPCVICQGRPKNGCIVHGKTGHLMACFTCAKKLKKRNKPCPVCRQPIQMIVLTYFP

Experiment [6] has as its target T2, E3 ubiquitin-protein ligase Mdm2/Histone deacetylase 2 (Homo sapiens). As to the kind of experiment: PROTAC activity at MDM2/HDAC2 in human HCT-116 cells assessed as decrease in HDAC2 abundance by measuring remaining activity at 0.01 uM measured after 24 hrs by Western blot analysis (reference value: 100%). It counts as cell-based. An outline of the steps: as §1

In experiment [7] the target is Lysine-specific histone demethylase 1A (Homo sapiens) (UniProt O60341). As to the kind of experiment: Induction of LSD1 degradation in human HCT-116 cells assessed as reduction in LSD1 abundance by measuring remaining activity at 0.5 uM measured after 24 hrs by Western blot analysis (reference value: 100%). It counts as cell-based. In short, it runs like this:
as §1

Experiment [8] has the same target. In words: Induction of LSD1 degradation in human HCT-116 cells assessed as reduction in LSD1 abundance by measuring remaining activity at 5 uM measured after 24 hrs by Western blot analysis (reference value: 100%). The format is cell-based. An outline of the steps:
as §1

The target is the same in experiment [9]. In words: Induction of LSD1 degradation in human HCT-116 cells assessed as reduction in LSD1 abundance by measuring remaining activity at 0.1 uM measured after 24 hrs by Western blot analysis (reference value: 100%). It counts as cell-based. An outline of the steps: as §1
For experiment [10], the target named is T3, E3 ubiquitin-protein ligase Mdm2/Histone deacetylase 3 (Homo sapiens). In words: PROTAC activity at MDM2/HDAC3 in human HCT-116 cells assessed as reduction in HDAC3 abundance by measuring remaining activity at 0.05 uM measured after 24 hrs by Western blot analysis. It counts as cell-based. In short, it runs like this:
as §2

Active and inactive are the calls of the source. No cut-off for these calls is given here.

T2 sequence (Q00987 whole entry, looked up): as above
T2 sequence (Q92769 whole entry, looked up): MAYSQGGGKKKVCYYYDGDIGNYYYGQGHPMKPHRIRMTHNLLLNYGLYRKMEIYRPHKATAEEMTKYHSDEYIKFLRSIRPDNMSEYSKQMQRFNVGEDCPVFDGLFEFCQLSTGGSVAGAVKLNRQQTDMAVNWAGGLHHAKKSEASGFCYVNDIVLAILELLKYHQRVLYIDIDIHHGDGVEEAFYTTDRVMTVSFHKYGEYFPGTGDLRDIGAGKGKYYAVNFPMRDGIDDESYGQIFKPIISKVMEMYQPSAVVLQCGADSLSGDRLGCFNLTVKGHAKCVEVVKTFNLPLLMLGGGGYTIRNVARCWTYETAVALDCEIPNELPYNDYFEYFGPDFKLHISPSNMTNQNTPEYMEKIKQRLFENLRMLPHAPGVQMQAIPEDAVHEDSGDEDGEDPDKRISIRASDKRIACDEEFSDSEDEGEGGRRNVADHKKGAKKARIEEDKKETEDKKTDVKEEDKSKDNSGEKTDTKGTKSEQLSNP

For the molecule `COc1cc(C(=O)NCCOCCOCCOCCOCCC(=O)Nc2ccc(C(=O)Nc3ccccc3N)cc2)ccc1NC(=O)[C@@H]1N[C@@H](CC(C)(C)C)[C@](C#N)(c2ccc(Cl)cc2F)[C@H]1c1cccc(Cl)c1F`, the Activity in experiment [1] stood at 70%; in experiment [2], 104%; in [3] it was 73%; in [4], 69%; in [5], 91%; in experiment [6] it was 97%. The Activity in [7] was found to be 86%; in experiment [8] it was 70%; in [9] it was 104%; in experiment [10] it was 105%. Moreover, the result with HCT-116 was inactive.
